Key:
[1] = tested on: Mus musculus; assay: Number of survivors against Herpes simplex virus type-1 infection in mice at 25 mg/kg/day out of total 10 tested; assay type: functional
Procedure, shortened: (§1)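 Female Swiss-Webster mice (20–23 g, 10 per group) were infected ip with 10^3 PFU HSV-1 Schooler in 0.3% BSA-PBS. Drug was given sc twice daily in PBS, starting 1 h postinfection, for 5 days. Survival was followed for 21 days. Mean day of death of dead animals was compared with placebo-treated infected controls by Student's t-test.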

[2] = tested on: Mus musculus; assay: Day of death in lethal test against herpes simplex virus type-1 at 50 mg/kg/day; assay type: ADME, organism-based; conditions: in vivo; procedure, shortened: as §1
[3] = tested on: Human betaherpesvirus 5; assay: Antiviral activity against Human cytomegalovirus (AD169 strain); assay type: functional; conditions: read-out: ID50 (the source's name)
Procedure, shortened: (§2)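 WI-38 monolayers were infected, with virus adsorbed for 1–2 h. They were then overlaid with EMEM maintenance medium (1% carboxymethyl cellulose, 2.5% FBS) containing duplicate drug dilutions. Monolayers were stained after 4–6 days at 37 °C. ID50 was taken as the concentration giving 50% plaque reduction versus virus controls. Titrations were done in duplicate.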

[4] = tested on: Mus musculus; assay: Number of survivors against Herpes simplex virus type-2 infection in mice at 25 mg/kg/day out of total 10 tested; assay type: functional
Procedure, shortened: (§3)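 Female Swiss-Webster mice (20–23 g), 10 per group, infected intraperitoneally with 10^6 PFU HSV-2 strain Curtis (Vero freeze-thaw extract) in 0.3% BSA-PBS. Drug given subcutaneously in PBS twice daily from 1 h postinfection for 5 days, doses 12.5–200 mg/kg/day. Survival followed 21 days; PD50 by probit analysis; mean day of death by Student's t-test versus placebo.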

[5] = tested on: Mus musculus; assay: Number of survivors against Herpes simplex virus type-2 infection in mice at 12.5 mg/kg/day out of total 10 tested; assay type: functional
Procedure, shortened: (§4)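 Female Swiss-Webster mice (20–23 g, 10 per group) were infected ip with 10^6 PFU HSV-2 Curtis in 0.3% BSA-PBS. Dosing was sc twice daily in PBS from 1 h postinfection for 5 days. Survival was recorded over 21 days. Mean day of death was computed for dead mice and compared with placebo-treated infected controls by Student's t-test.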

[6] = tested on: Mus musculus; assay: Protective dose against Herpes simplex virus type type -2 infection in mice at 200 mg/kg; assay type: functional; conditions: read-out: PD50; procedure, shortened: as §3
[7] = tested on: WI-38; assay: Tested for growth inhibition againstWI-38 cells; assay type: functional; conditions: Homo sapiens, read-out: ID50 (the source's name)
Procedure, shortened: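 WI-38 cells seeded at 1.2 × 10^6 per well, incubated overnight at 37 °C, then refed with growth medium (EMEM, 10% FBS) holding serial drug dilutions or none, for 3 more days at 37 °C. Quadruplicate cultures per concentration trypsinized and counted daily for viable cells by trypan blue exclusion.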

[8] = tested on: Mus musculus; assay: Number of survivors against Herpes simplex virus type-1 infection in mice at 200 mg/kg/day out of total 10 tested; assay type: functional; procedure, shortened: as §1
[9] = tested on: Mus musculus; assay: Number of survivors against Herpes simplex virus type-2 infection in mice at 200 mg/kg/day out of total 10 tested; assay type: functional; procedure, shortened: as §4
[10] = tested on: Human alphaherpesvirus 2; assay: Antiviral activity against Herpes simplex virus-2 (thymidine kinase deficient strains isolated as BVaraU resistant mutants of HSV-1 (KOS)); assay type: functional; conditions: read-out: ID50 (the source's name)
[11] = tested on: Mus musculus; assay: Number of survivors against Herpes simplex virus type-2 infection in mice at 100 mg/kg/day out of total 10 tested; assay type: functional; procedure, shortened: as §4
[12] = tested on: Human alphaherpesvirus 1; assay: Antiviral activity against Herpes simplex virus-1 (thymidine kinase deficient strains isolated as BVaraU resistant mutants of HSV-1 (KOS)); assay type: functional; conditions: read-out: ID50 (the source's name); procedure, shortened: as §2
[13] = tested on: Mus musculus; assay: Day of death in lethal test against herpes simplex virus type-1 at 12.5 mg/kg/day; assay type: ADME, organism-based; conditions: in vivo; procedure, shortened: as §1
[14] = tested on: Human alphaherpesvirus 3; assay: Antiviral activity against Varicella zoster virus (Ellen strain); assay type: functional; conditions: read-out: ID50 (the source's name); procedure, shortened: as §2
[15] = tested on: Mus musculus; assay: Day of death in lethal test against herpes simplex virus type-2 at 50 mg/kg/day; assay type: ADME, organism-based; conditions: in vivo; procedure, shortened: as §4
[16] = tested on: Mus musculus; assay: Day of death in lethal test against herpes simplex virus type-1 at 150 mg/kg/day; assay type: functional; procedure, shortened: as §1
[17] = tested on: Human alphaherpesvirus 1; assay: Antiviral activity against Herpes simplex virus-1 (Schooler); assay type: functional; conditions: read-out: ID50 (the source's name); procedure, shortened: as §2
[18] = tested on: Vaccinia virus; assay: Antiviral activity against vaccinia virus (CL strain); assay type: functional; conditions: Orthopoxvirus vaccinia; read-out: ID50 (the source's name)
[19] = Antiviral activity against Herpes simplex virus-1 (KOS strain); assay type: functional; conditions: Human alphaherpesvirus 1; read-out: ID50 (the source's name); procedure, shortened: as §2
[20] = tested on: Mus musculus; assay: Day of death in lethal test against herpes simplex virus type-2 at 25 mg/kg/day; assay type: ADME, organism-based; conditions: in vivo; procedure, shortened: as §4
[21] = tested on: Mus musculus; assay: Number of survivors against Herpes simplex virus type-1 infection in mice at 150 mg/kg/day out of total 10 tested; assay type: ADME, organism-based; conditions: in vivo; procedure, shortened: as §1
[22] = tested on: Mus musculus; assay: Protective dose against Herpes simplex virus type type -1 infection in mice at 200 mg/kg; assay type: functional; conditions: read-out: PD50
Procedure, shortened: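 Female Swiss-Webster mice (20–23 g), 10 per group, infected intraperitoneally with 10^3 PFU HSV-1 strain Schooler (Vero freeze-thaw extract) in 0.3% BSA-PBS. Subcutaneous dosing in PBS twice daily from 1 h postinfection for 5 days, 12.5–200 mg/kg/day. Survival scored over 21 days; PD50 from survival by probit analysis.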

[23] = tested on: Mus musculus; assay: Number of survivors against Herpes simplex virus type-1 infection in mice at 100 mg/kg/day out of total 10 tested; assay type: functional; procedure, shortened: as §1
[24] = tested on: Mus musculus; assay: Day of death in lethal test against herpes simplex virus type-2 at 12.5 mg/kg/day; assay type: ADME, organism-based; conditions: in vivo; procedure, shortened: as §4
[25] = tested on: Mus musculus; assay: Day of death in lethal test against herpes simplex virus type-2 at 100 mg/kg/day; assay type: ADME, organism-based; conditions: in vivo; procedure, shortened: as §4
[26] = tested on: Mus musculus; assay: Day of death in lethal test against herpes simplex virus type-1 at 25 mg/kg/day; assay type: ADME, organism-based; conditions: in vivo; procedure, shortened: as §1
[27] = tested on: Mus musculus; assay: Day of death in lethal test against herpes simplex virus type-1 at 100 mg/kg/day; assay type: ADME, organism-based; conditions: in vivo; procedure, shortened: as §1

## Nc1nc(O)c2ncn([C@@H]3CO[C@H](CO)[C@H]3CO)c2n1
[1]
  No. of survivors: 2
[2]
  Mean day of death: 10.1
[3]
  IC50: > 360 µM
[4]
  No. of survivors: 6
[5]
  No. of survivors: 0
[6]
  ED50: 52 mg/kg/day
[7]
  IC50: > 700 µM
[8]
  No. of survivors: 9
[9]
  No. of survivors: 9
[10]
  IC50: 180 µM
[11]
  No. of survivors: 6
[12]
  IC50: 180 µM
[13]
  Mean day of death: 9.6
[14]
  IC50: 40 µM
[15]
  Mean day of death: 10.9
[16]
  Mean day of death: 12.3
[17]
  IC50: 18 µM
[18]
  IC50: > 360 µM
[19]
  IC50: 7 µM
[20]
  Mean day of death: 12.5
[21]
  No. of survivors: 7
[22]
  ED50: 84 mg/kg/day
[23]
  No. of survivors: 6
[24]
  Mean day of death: 10.3
[25]
  Mean day of death: 12.2
[26]
  Mean day of death: 9.1
[27]
  Mean day of death: 14.7
